Results as given in PMC9975633 (Chinese Herbal Medicines, 2022).

Assays:
[1] = Bidirectional transport of SKE and RAI in Caco-2 cell monolayer model; assay type: in vitro ADME, human; conditions: human; for efflux ratio at 0.05 mg/mL / efflux ratio at 0.1 mg/mL / efflux ratio at 0.025 mg/mL: Caco-2, ER, ER=Papp(B-A)/Papp(A-B); for Papp A→B at 0.05 mg/mL / Papp A→B at 0.1 mg/mL / Papp A→B at 0.025 mg/mL: Caco-2, Papp(A-B), Caco-2, AP-BL; for Papp A→B at 0.05 mg/mL / Papp A→B at 0.1 mg/mL / Papp A→B at 0.025 mg/mL / Papp B→A at 0.05 mg/mL / Papp B→A at 0.1 mg/mL / Papp B→A at 0.025 mg/mL: mean ± SD, n = 3; for Papp B→A at 0.05 mg/mL / Papp B→A at 0.1 mg/mL / Papp B→A at 0.025 mg/mL: Caco-2, Papp(B-A), Caco-2, BL-AP
Caco-2 cell monolayer = test: as above; assay type: in vitro ADME, human; conditions: Caco-2; for Cumulative transport mass (AP-BL): in SKE 0.025, 0.05, 0.1 mg/mL over time, Fig. 3
[2] = system: rat different intestinal segments; test: In situ single-pass intestinal perfusion in rats; assay type: in vivo, Sprague-Dawley rats; conditions: same tested intestinal segment
Method in brief: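 Male Sprague-Dawley rats (250 ± 50 g) were fasted overnight, anesthetized, and ~10 cm duodenum, jejunum or colon segments were cannulated and flushed with 37 °C saline. Krebs-Ringer perfusate held 22.50 mg/mL extract or matched pure anthraquinones (DMSO <1.0%). Flow was 1 mL/min for 5 min, then 0.2 mL/min for 30 min equilibration. Outflow was collected every 15 min to 120 min and analysed by HPLC. Peff was calculated from gravimetrically corrected volumes and segment length/radius.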

P-gp = P-gp (Homo sapiens, UniProt P08183); test: Effect of verapamil; assay type: in vitro ADME; conditions: 0.1 mg/mL SKE + 100 μmol/L verapamil; Caco-2; Fig. 4
Method in brief: (§1)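 Caco-2 cells were seeded at 1×10^5/cm² on 0.4 µm inserts and grown about 20 d in DMEM with 10% FBS, then used once TEER exceeded 500 Ω·cm². After a 15 min HBSS equilibration, 0.1 mg/mL extract plus 100 µmol/L inhibitor was dosed AP or BL at 37 °C with 50 r/min shaking. Receiver was sampled with replacement and four anthraquinones were quantified by HPLC. Papp came from the slope, ER = Papp(B-A)/Papp(A-B), n=3.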

MRP = test: Effect of MK-571; assay type: in vitro ADME, human; conditions: 0.1 mg/mL SKE + 100 μmol/L MK-571; Caco-2; Fig. 4
Method in brief: as §1

[3] = ref Wang, Yang, & Song, 2001; cited from earlier work
[4] = in RAI, contents as in 0.05 mg/mL SKE
[5] = in RAI, contents as in 0.1 mg/mL SKE

P-gp, sequence (P08183 whole entry): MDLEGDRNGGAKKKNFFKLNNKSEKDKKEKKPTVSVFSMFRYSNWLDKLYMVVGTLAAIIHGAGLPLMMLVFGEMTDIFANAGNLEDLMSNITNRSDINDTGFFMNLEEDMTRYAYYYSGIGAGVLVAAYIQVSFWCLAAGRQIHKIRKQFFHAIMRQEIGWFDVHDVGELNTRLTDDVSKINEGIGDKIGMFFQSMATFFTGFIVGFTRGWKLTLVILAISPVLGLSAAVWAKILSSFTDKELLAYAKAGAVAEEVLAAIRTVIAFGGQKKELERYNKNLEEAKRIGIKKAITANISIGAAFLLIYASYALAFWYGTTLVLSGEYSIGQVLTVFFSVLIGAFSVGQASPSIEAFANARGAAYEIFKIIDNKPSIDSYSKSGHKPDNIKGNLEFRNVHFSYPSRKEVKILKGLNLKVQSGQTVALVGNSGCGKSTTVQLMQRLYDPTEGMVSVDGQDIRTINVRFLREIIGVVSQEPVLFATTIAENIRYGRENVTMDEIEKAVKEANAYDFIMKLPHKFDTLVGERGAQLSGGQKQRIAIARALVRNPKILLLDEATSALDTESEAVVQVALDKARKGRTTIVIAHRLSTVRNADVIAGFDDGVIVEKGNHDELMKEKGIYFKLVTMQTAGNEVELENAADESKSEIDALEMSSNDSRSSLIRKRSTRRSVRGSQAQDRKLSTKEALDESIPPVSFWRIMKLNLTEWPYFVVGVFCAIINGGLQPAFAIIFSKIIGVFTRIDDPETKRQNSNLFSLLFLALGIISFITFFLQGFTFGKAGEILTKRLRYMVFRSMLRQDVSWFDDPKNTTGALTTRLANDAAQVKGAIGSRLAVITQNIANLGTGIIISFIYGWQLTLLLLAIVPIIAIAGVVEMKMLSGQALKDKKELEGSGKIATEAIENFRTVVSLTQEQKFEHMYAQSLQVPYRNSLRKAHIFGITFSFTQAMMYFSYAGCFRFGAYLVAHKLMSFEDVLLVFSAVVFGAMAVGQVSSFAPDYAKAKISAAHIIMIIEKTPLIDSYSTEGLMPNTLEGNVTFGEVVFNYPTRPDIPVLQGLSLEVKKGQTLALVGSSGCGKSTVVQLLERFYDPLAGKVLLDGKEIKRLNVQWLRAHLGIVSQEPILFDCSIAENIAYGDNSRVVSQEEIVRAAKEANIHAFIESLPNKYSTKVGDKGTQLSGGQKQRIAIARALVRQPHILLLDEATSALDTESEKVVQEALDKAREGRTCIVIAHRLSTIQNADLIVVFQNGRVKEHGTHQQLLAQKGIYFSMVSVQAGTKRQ

| Structure (SMILES) | efflux ratio at 0.05 mg/mL [1, 4] | efflux ratio at 0.1 mg/mL [1, 5] | efflux ratio at 0.025 mg/mL ([1]; in SKE) | efflux ratio at 0.05 mg/mL ([1]; in SKE, 0.05 mg/mL) | efflux ratio at 0.1 mg/mL ([1]; in SKE, 0.1 mg/mL) | Papp A→B at 0.05 mg/mL [1, 4] | Papp A→B at 0.1 mg/mL [1, 5] | Papp A→B at 0.025 mg/mL ([1]; in SKE) | Papp A→B at 0.05 mg/mL ([1]; in SKE, 0.05 mg/mL) | Papp A→B at 0.1 mg/mL ([1]; in SKE, 0.1 mg/mL) | Papp B→A at 0.05 mg/mL [1, 4] | Papp B→A at 0.1 mg/mL [1, 5] | Papp B→A at 0.025 mg/mL ([1]; in SKE) | Papp B→A at 0.05 mg/mL ([1]; in SKE, 0.05 mg/mL) | Papp B→A at 0.1 mg/mL ([1]; in SKE, 0.1 mg/mL) | Cumulative transport mass (AP-BL) (Caco-2 cell monolayer) | Peff in RAI compared with SKE [2] | ER after addition of verapamil, compared with SKE group (P-gp) | ER after addition of MK571, compared with SKE group (MRP) | pKa [3] | also measured |
| --- | --- | --- | --- | --- | --- | --- | --- | --- | --- | --- | --- | --- | --- | --- | --- | --- | --- | --- | --- | --- | --- |
| Cc1cc(O)c2c(c1)C(=O)c1cc(O)cc(O)c1C2=O [Emodin, emodin] | 1.48 | 1.62 | 1.6 | 1.59 | 1.46 | 7.74 ± 0.61 ×10⁻⁶ cm/s | 7.31 ± 0.97 ×10⁻⁶ cm/s | 7.4 ± 0.08 ×10⁻⁶ cm/s | 6.65 ± 0.16 ×10⁻⁶ cm/s | 6.24 ± 0.29 ×10⁻⁶ cm/s | 11.5 ± 0.27 ×10⁻⁶ cm/s | 11.8 ± 0.66 ×10⁻⁶ cm/s | 11.9 ± 1.11 ×10⁻⁶ cm/s | 10.6 ± 0.31 ×10⁻⁶ cm/s | 9.13 ± 0.42 ×10⁻⁶ cm/s | time- and concentration-dependent | higher than those in SKE | reduced the most | decreased | 5.70 | – |
| Cc1cc(O)c2c(c1)C(=O)c1cccc(O)c1C2=O [Chrysophanol, chrysophanol] | 1.75 | 1.66 | 2.22 | 2.02 | 1.61 | 8.99 ± 0.44 ×10⁻⁶ cm/s | 7.97 ± 1.06 ×10⁻⁶ cm/s | 6.23 ± 0.86 ×10⁻⁶ cm/s | 6.87 ± 0.23 ×10⁻⁶ cm/s | 6.63 ± 0.48 ×10⁻⁶ cm/s | 15.7 ± 1.05 ×10⁻⁶ cm/s | 13.2 ± 0.67 ×10⁻⁶ cm/s | 13.8 ± 0.65 ×10⁻⁶ cm/s | 13.9 ± 0.86 ×10⁻⁶ cm/s | 10.7 ± 0.15 ×10⁻⁶ cm/s | time- and concentration-dependent | higher than those in SKE | decreased | reduced the most | 8.58 | – |
| O=C(O)c1cc(O)c2c(c1)C(=O)c1cccc(O)c1C2=O [Rhein, rhein] | 0.76 | 0.88 | 0.96 | 0.73 | 0.64 | 35 ± 1.72 ×10⁻⁶ cm/s | 34.2 ± 1.13 ×10⁻⁶ cm/s | 27.4 ± 1.47 ×10⁻⁶ cm/s | 28.02 ± 0.14 ×10⁻⁶ cm/s | 31 ± 2.31 ×10⁻⁶ cm/s | 26.6 ± 1.03 ×10⁻⁶ cm/s | 30.1 ± 1.37 ×10⁻⁶ cm/s | 21 ± 0.4 ×10⁻⁶ cm/s | 20.5 ± 0.46 ×10⁻⁶ cm/s | 19.8 ± 0.37 ×10⁻⁶ cm/s | time- and concentration-dependent | lower than that in SKE | – | – | 4.72 | Papp(A-B) as fold of Papp(B-A) (Caco-2 cell monolayer; 0.025 mg/mL SKE): 1.4 fold; Papp(A-B) as fold of Papp(B-A) (Caco-2 cell monolayer; 0.05 mg/mL SKE): 1.6 fold; ER (over all concentrations) (Caco-2 cell monolayer; in RAI, contents as in 0.025-0.1 mg/mL SKE): lower than 1.0; ER (over all concentrations) (Caco-2 cell monolayer; in SKE, 0.025-0.1 mg/mL): lower than 1.0 |
| O=C1c2cccc(O)c2C(=O)c2c(O)cc(CO)cc21 [Aloe-emodin, aloe-emodin] | – | – | – | – | – | 15.1 ± 1.54 ×10⁻⁶ cm/s | 14.3 ± 1.06 ×10⁻⁶ cm/s | 19.6 ± 2.04 ×10⁻⁶ cm/s | 19.4 ± 1.47 ×10⁻⁶ cm/s | 17.6 ± 0.74 ×10⁻⁶ cm/s | 16.1 ± 1.83 ×10⁻⁶ cm/s | 17.3 ± 0.79 ×10⁻⁶ cm/s | 24 ± 0.59 ×10⁻⁶ cm/s | 23.4 ± 1.56 ×10⁻⁶ cm/s | 19.4 ± 1.65 ×10⁻⁶ cm/s | time- and concentration-dependent | higher than those in SKE | reduced the most | decreased | 8.64 | – |
